Test results reported in article PMC7668563 (International journal of molecular biology (Edmond, Okla.), 2020).
Read-outs that look alike come from different tables or passages of the source.

What was measured:
[1] = molecular target: T1, apo-human transferrin (apo-hTf) (Homo sapiens, UniProt P02787); test: UV-Vis absorbance titration of apo-hTf; format: binding; conditions: for Ka at 280 nm: absorbance at 280 nm; for Association constants, Ka, 280 nm: absorbance of apo-hTf at 280 nm
[2] = molecular target: T1, apo-human transferrin (apo-hTf); test: Fluorescence quenching of apo-hTf; format: binding; conditions: for biomolecular quenching rate constant kq: kq=Ksv/τ0; for Stern-Volmer quenching constant Ksv / number of binding sites n: pH 7.4; for quenching association constant Ka: pH 7.4, modified Stern-Volmer
Procedure, shortened: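 Intrinsic fluorescence of apo-hTf in Tris-HCl pH 7.4 was titrated with test compound (Tris-HCl/2% DMSO). Conditions: excitation 280 nm, emission 290–500 nm, slits 10/5 nm, 1.0 cm quartz cell, at 296, 303, 310 and 317 K, triplicate titrations. Intensities were corrected for inner filter effect using absorbances at excitation and emission wavelengths. Ksv came from Stern-Volmer plots of F0/F vs [Q]; kq = Ksv/τ0 (τ0 ~1.0×10−8); Ka and n came from the modified Stern-Volmer equation.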

[3] = molecular target: T1, apo-human transferrin (apo-hTf); test: Thermodynamic parameters of apo-hTf complex formation; format: binding; conditions: for ∆H° / ∆S°: pH 7.4, from Ksv at 296-317 K
Procedure, shortened: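 Ksv values were obtained from apo-hTf fluorescence quenching at pH 7.4 at 296, 303, 310 and 317 K. ΔH°, ΔS° and ΔG° were derived from linear regression of ln(Ksv) vs 1/T (Van't Hoff equation).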

[4] = molecular target: T1, apo-human transferrin (apo-hTf); test: Fluorescence resonance energy transfer; format: binding; conditions: for Förster critical energy transfer distance R0 / binding distance r (donor-acceptor): k^2=2/3, n=1.336, ØD=0.118; for efficiency of energy transfer E: room temperature, 1.0×10^−5 mol L^−1 each
Procedure, shortened: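 Emission spectrum of 1.0×10−5 mol L−1 apo-hTf and absorption spectrum of 1.0×10−5 mol L−1 test compound were recorded in 20 mM Tris-HCl pH 7.4 at room temperature, 260–450 nm, and their spectral overlap determined. E was calculated from apo-hTf fluorescence without and with equimolar test compound. R0 and donor–acceptor distance r came from Förster equations.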

[5] = molecular target: T1, apo-human transferrin (apo-hTf); test: Far-UV circular dichroism titration of apo-hTf, secondary structure content
Procedure, shortened: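 Apo-hTf (4.0×10−7 mol L−1) in 2 mM Tris-HCl pH 7.4 was titrated with a 1.0×10−3 mol L−1 stock of test compound in Tris-HCl/2% DMSO, to final 0–2.4×10−6 mol L−1. Far-UV CD was recorded from 190–250 nm under nitrogen in a 1.0 cm cell: six scans at 100 nm/min. Baseline was buffer ± DMSO at room temperature. α-Helix was derived from MRE at 208 nm; β-sheet and random coil by the CD-RRG method.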

[6] = test system: human breast adenocarcinoma cell line, MCF-7; conditions: cited from earlier work
[7] = test system: human colorectal adenocarcinoma cell line, HT-29; conditions: cited from earlier work

T1 sequence (P02787 20-698): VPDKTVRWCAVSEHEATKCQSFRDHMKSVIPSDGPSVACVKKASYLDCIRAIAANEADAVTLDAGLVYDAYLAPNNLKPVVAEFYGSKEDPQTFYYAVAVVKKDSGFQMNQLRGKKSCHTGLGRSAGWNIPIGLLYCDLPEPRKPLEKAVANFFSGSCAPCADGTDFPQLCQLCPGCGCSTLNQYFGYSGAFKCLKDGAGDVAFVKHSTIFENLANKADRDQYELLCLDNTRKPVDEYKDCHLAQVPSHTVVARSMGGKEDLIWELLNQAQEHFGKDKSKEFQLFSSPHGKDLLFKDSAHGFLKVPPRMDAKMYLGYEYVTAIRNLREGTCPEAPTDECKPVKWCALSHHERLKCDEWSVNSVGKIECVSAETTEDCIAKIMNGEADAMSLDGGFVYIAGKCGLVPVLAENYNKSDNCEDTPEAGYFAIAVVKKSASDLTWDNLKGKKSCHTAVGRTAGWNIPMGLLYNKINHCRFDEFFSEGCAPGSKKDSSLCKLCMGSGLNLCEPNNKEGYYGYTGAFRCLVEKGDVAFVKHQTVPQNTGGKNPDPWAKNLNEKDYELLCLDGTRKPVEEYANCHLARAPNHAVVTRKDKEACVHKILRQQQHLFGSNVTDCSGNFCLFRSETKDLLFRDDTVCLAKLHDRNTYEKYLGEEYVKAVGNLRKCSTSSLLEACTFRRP

[Cl-].[Cl-].[Ti+4].c1cc[cH-]c1.c1cc[cH-]c1 [Cp2TiCl2, titanocene dichloride]
Ka at 280 nm [1]: 2890 M⁻¹ | Association constants, Ka, 280 nm ([1]; pH 7.4): 2.89 10^3 M^−1 | biomolecular quenching rate constant kq ([2]; 296 K): 1.53e+11 M⁻¹ s⁻¹ | Stern-Volmer quenching constant Ksv ([2]; 296 K): 1530 M⁻¹ | number of binding sites n ([2]; 296 K): 1.11 | quenching association constant Ka ([2]; 296 K): 4500 M⁻¹ | biomolecular quenching rate constant kq ([2]; 303 K): 1.68e+11 M⁻¹ s⁻¹ | Stern-Volmer quenching constant Ksv ([2]; 303 K): 1680 M⁻¹ | number of binding sites n ([2]; 303 K): 1.09 | quenching association constant Ka ([2]; 303 K): 4100 M⁻¹ | biomolecular quenching rate constant kq ([2]; 310 K): 1.76e+11 M⁻¹ s⁻¹ | Stern-Volmer quenching constant Ksv ([2]; 310 K): 1760 M⁻¹ | number of binding sites n ([2]; 310 K): 1.07 | quenching association constant Ka ([2]; 310 K): 3600 M⁻¹ | biomolecular quenching rate constant kq ([2]; 317 K): 1.93e+11 M⁻¹ s⁻¹ | Stern-Volmer quenching constant Ksv ([2]; 317 K): 1930 M⁻¹ | number of binding sites n ([2]; 317 K): 1.05 | quenching association constant Ka ([2]; 317 K): 3100 M⁻¹ | ∆G° ([3]; 296 K): -4.316 kcal/mol | ∆G° ([3]; 303 K): -4.465 kcal/mol | ∆G° ([3]; 310 K): -4.613 kcal/mol | ∆G° ([3]; 317 K): -4.761 kcal/mol | ∆H° [3]: 1.94 kcal/mol | ∆S° [3]: 88.48 J/mol K | Förster critical energy transfer distance R0 [4]: 5.03 nm | binding distance r (donor-acceptor) [4]: 6.77 nm | efficiency of energy transfer E [4]: 0.144 | other secondary structure content of apo-hTf ([5]; compound concentration 0.4 (M)): 18.9% | random coil content of apo-hTf ([5]; compound concentration 0.4 (M)): 33.8% | α-helix content of apo-hTf ([5]; compound concentration 0.4 (M)): 29.3% | β-sheet content of apo-hTf ([5]; compound concentration 0.4 (M)): 18% | other secondary structure content of apo-hTf ([5]; compound concentration 0.8 (M)): 18.9% | random coil content of apo-hTf ([5]; compound concentration 0.8 (M)): 33.8% | α-helix content of apo-hTf ([5]; compound concentration 0.8 (M)): 29.1% | β-sheet content of apo-hTf ([5]; compound concentration 0.8 (M)): 18.2% | other secondary structure content of apo-hTf ([5]; compound concentration 1.2 (M)): 18.8% | random coil content of apo-hTf ([5]; compound concentration 1.2 (M)): 33.9% | α-helix content of apo-hTf ([5]; compound concentration 1.2 (M)): 29% | β-sheet content of apo-hTf ([5]; compound concentration 1.2 (M)): 18.3% | other secondary structure content of apo-hTf ([5]; compound concentration 1.6 (M)): 18.9% | random coil content of apo-hTf ([5]; compound concentration 1.6 (M)): 33.9% | α-helix content of apo-hTf ([5]; compound concentration 1.6 (M)): 28.8% | β-sheet content of apo-hTf ([5]; compound concentration 1.6 (M)): 18.4% | other secondary structure content of apo-hTf ([5]; compound concentration 2 (M)): 18.9% | random coil content of apo-hTf ([5]; compound concentration 2 (M)): 34% | α-helix content of apo-hTf ([5]; compound concentration 2 (M)): 28.6% | β-sheet content of apo-hTf ([5]; compound concentration 2 (M)): 18.5% | other secondary structure content of apo-hTf ([5]; compound concentration 2.4 (M)): 19% | random coil content of apo-hTf ([5]; compound concentration 2.4 (M)): 34% | α-helix content of apo-hTf ([5]; compound concentration 2.4 (M)): 28.4% | β-sheet content of apo-hTf ([5]; compound concentration 2.4 (M)): 18.6% | IC50 ([6]; read-out: IC50 (±SD), MCF-7, ref 82): 570 µM | IC50 ([7]; read-out: IC50 (±SD), HT-29, ref 82): 413 µM

C1CCCC1.C1CCCC1.[Cl][W][Cl] [Cp2WCl2]
Ka at 280 nm [1]: 2930 M⁻¹ | Ka at 361 nm ([1]; absorbance at 361 nm): 2980 M⁻¹ | Association constants, Ka, 280 nm ([1]; pH 7.4): 2.93 10^3 M^−1 | Association constants, Ka, 361 nm ([1]; absorbance of apo-hTf at 361 nm, pH 7.4): 2.98 10^3 M^−1 | biomolecular quenching rate constant kq ([2]; 296 K): 1.61e+11 M⁻¹ s⁻¹ | Stern-Volmer quenching constant Ksv ([2]; 296 K): 1610 M⁻¹ | number of binding sites n ([2]; 296 K): 1.16 | quenching association constant Ka ([2]; 296 K): 7800 M⁻¹ | biomolecular quenching rate constant kq ([2]; 303 K): 1.76e+11 M⁻¹ s⁻¹ | Stern-Volmer quenching constant Ksv ([2]; 303 K): 1760 M⁻¹ | number of binding sites n ([2]; 303 K): 1.13 | quenching association constant Ka ([2]; 303 K): 6000 M⁻¹ | biomolecular quenching rate constant kq ([2]; 310 K): 1.89e+11 M⁻¹ s⁻¹ | Stern-Volmer quenching constant Ksv ([2]; 310 K): 1890 M⁻¹ | number of binding sites n ([2]; 310 K): 1.08 | quenching association constant Ka ([2]; 310 K): 4200 M⁻¹ | biomolecular quenching rate constant kq ([2]; 317 K): 2.09e+11 M⁻¹ s⁻¹ | Stern-Volmer quenching constant Ksv ([2]; 317 K): 2090 M⁻¹ | number of binding sites n ([2]; 317 K): 1.04 | quenching association constant Ka ([2]; 317 K): 3200 M⁻¹ | ∆G° ([3]; 296 K): -4.343 kcal/mol | ∆G° ([3]; 303 K): -4.498 kcal/mol | ∆G° ([3]; 310 K): -4.653 kcal/mol | ∆G° ([3]; 317 K): -4.809 kcal/mol | ∆H° [3]: 2.24 kcal/mol | ∆S° [3]: 93.12 J/mol K | Förster critical energy transfer distance R0 [4]: 4.53 nm | binding distance r (donor-acceptor) [4]: 6.05 nm | efficiency of energy transfer E [4]: 0.15 | other secondary structure content of apo-hTf ([5]; compound concentration 0.4 (M)): 18.3% | random coil content of apo-hTf ([5]; compound concentration 0.4 (M)): 33.7% | α-helix content of apo-hTf ([5]; compound concentration 0.4 (M)): 29.8% | β-sheet content of apo-hTf ([5]; compound concentration 0.4 (M)): 18.2% | other secondary structure content of apo-hTf ([5]; compound concentration 0.8 (M)): 18.4% | random coil content of apo-hTf ([5]; compound concentration 0.8 (M)): 33.8% | α-helix content of apo-hTf ([5]; compound concentration 0.8 (M)): 29.5% | β-sheet content of apo-hTf ([5]; compound concentration 0.8 (M)): 18.3% | other secondary structure content of apo-hTf ([5]; compound concentration 1.2 (M)): 18.6% | random coil content of apo-hTf ([5]; compound concentration 1.2 (M)): 33.9% | α-helix content of apo-hTf ([5]; compound concentration 1.2 (M)): 29.1% | β-sheet content of apo-hTf ([5]; compound concentration 1.2 (M)): 18.4% | other secondary structure content of apo-hTf ([5]; compound concentration 1.6 (M)): 19.1% | random coil content of apo-hTf ([5]; compound concentration 1.6 (M)): 34.1% | α-helix content of apo-hTf ([5]; compound concentration 1.6 (M)): 28.3% | β-sheet content of apo-hTf ([5]; compound concentration 1.6 (M)): 18.5% | other secondary structure content of apo-hTf ([5]; compound concentration 2 (M)): 19.2% | random coil content of apo-hTf ([5]; compound concentration 2 (M)): 34.3% | α-helix content of apo-hTf ([5]; compound concentration 2 (M)): 27.9% | β-sheet content of apo-hTf ([5]; compound concentration 2 (M)): 18.6% | other secondary structure content of apo-hTf ([5]; compound concentration 2.4 (M)): 19.4% | random coil content of apo-hTf ([5]; compound concentration 2.4 (M)): 34.4% | α-helix content of apo-hTf ([5]; compound concentration 2.4 (M)): 27.5% | β-sheet content of apo-hTf ([5]; compound concentration 2.4 (M)): 18.7% | IC50 ([6]; read-out: IC50 (±SD), MCF-7, ref 19): 630 µM | IC50 ([7]; read-out: IC50 (±SD), HT-29, ref 19): 1000 µM
